Measured values collected from several papers.
Compare with care: the assays were run in different laboratories.
Target: MAP/microtubule affinity-regulating kinase 4 (MARK4, Homo sapiens, UniProt Q96L34)
One construct used (Q96L34 1-752): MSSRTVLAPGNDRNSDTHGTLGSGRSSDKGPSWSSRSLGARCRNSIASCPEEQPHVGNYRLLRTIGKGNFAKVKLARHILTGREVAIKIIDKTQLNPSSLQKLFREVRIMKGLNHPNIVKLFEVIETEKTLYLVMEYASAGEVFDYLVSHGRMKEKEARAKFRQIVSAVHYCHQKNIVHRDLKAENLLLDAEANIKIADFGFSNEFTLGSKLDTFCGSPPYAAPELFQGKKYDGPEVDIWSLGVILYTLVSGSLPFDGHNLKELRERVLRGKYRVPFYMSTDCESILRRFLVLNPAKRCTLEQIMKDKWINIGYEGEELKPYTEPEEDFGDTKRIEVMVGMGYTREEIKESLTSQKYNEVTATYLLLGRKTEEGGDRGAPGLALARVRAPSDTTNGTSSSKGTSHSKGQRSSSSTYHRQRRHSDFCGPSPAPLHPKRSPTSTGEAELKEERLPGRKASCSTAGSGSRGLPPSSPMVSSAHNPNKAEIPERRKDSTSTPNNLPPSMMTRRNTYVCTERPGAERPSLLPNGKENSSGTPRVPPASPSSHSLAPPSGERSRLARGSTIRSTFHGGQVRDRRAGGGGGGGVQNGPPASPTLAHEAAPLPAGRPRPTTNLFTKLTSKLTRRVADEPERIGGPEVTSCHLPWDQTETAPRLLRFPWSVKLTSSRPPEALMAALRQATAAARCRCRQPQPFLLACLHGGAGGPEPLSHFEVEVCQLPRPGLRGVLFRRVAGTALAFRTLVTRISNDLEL

| Structure (SMILES) | read-out | mode | technique | tested at | measurement | result |
| --- | --- | --- | --- | --- | --- | --- |
| CS(=O)(=O)NCC[C@H](NC(=O)c1cncc2c1cnn2-c1ccc(F)cc1)c1ccnc(S(C)(=O)=O)c1 | cell-free assay | – | competition with immobilised ligand | 1 µM | remaining binding | 78% |
| Cc1nn(CC(F)(F)F)cc1Nc1ncc(Br)c(NCCc2cnc[nH]2)n1 | enzyme activity | inhibitor | radiometric | 1 µM | remaining activity | 49% |
| COc1cc(/C=C/C(=O)CC(=O)/C=C/c2ccc(O)c(OC)c2)ccc1O | enzyme activity | inhibitor | – | 1 µM | activity vs control | 74% |
| Oc1cccc(-c2nc(N3CCOCC3)c3oc4ncccc4c3n2)c1 | enzyme activity | inhibitor | – | 10 µM | remaining activity | 108% |
| CO[C@@H](C)c1c(Nc2ccc([C@H](N(C)C(=O)C3CCS(=O)(=O)CC3)C(F)(F)F)cc2)cnc2cc(Cl)nn12 | cell-free assay | – | competition with immobilised ligand | 1 µM | remaining binding | 76% |
| COc1cc2ncnc(Nc3ccc(F)c(Cl)c3)c2cc1OCCCN1CCOCC1 | cell-free assay | – | – | 0.5 µM | remaining signal | 94.2% |
| C[C@H](c1cccc(C#N)c1)n1cc(Cl)cc(C(N)=O)c1=N | cell-free assay | – | competition with immobilised ligand | 1 µM | remaining binding | 99% |
| Cc1nn(CC(F)(F)F)cc1Nc1ncc(C2CC2)c(NCCCNC(=O)C2CCC2)n1 | enzyme activity | inhibitor | radiometric | 1 µM | remaining activity | 100% |
| FC(F)(F)Oc1cccc(-c2cnc3ccc(-c4ccncc4)nn23)c1 | enzyme activity | inhibitor | radiometric | 1 µM | activity vs control | 91% |
| CN1CCN(c2cnc3c(C4CCN(C(=O)c5ccc(OC(F)(F)F)cc5N)CC4)ncnc3c2)CC1 | cell-free assay | – | competition with immobilised ligand | 1 µM | remaining binding | 100% |
| Cc1nn(CC(F)(F)F)cc1Nc1ncc(Br)c(NCCCNC(=O)C2CCC2)n1 | enzyme activity | inhibitor | radiometric | 1 µM | remaining activity | 27% |
| CCS(=O)(=O)c1cc2cc(C[C@@](O)(CC(C)(C)c3ccc(F)cc3C(N)=O)C(F)(F)F)[nH]c2cn1 | cell-free assay | – | competition with immobilised ligand | 1 µM | remaining binding | 100% |
| CC/C(=N\NC(=O)NCc1cccc(O)c1)c1ccc(O)c(C)c1O | enzyme activity | inhibitor | – | 0.1 µM | inhibition | -2.4% |
| Nc1ncnc2occ(-c3ccc(NC(=O)Nc4cc(C(F)(F)F)ccc4F)cc3)c12 | cell-free assay | inhibitor | – | 20 µM | remaining signal | 51% |
| NS(=O)(=O)c1ccc(CNc2ccnc(Nc3cccc(CN4CCOCC4)c3)n2)cc1 | enzyme activity | inhibitor | radiometric | 1 µM | remaining activity | 98% |
| CCOCCn1cc(C(=O)Nc2ccc(-n3nc(-c4cccnc4)cc3C(F)(F)F)cn2)ccc1=O | cell-free assay | – | competition with immobilised ligand | 1 µM | remaining binding | 100% |
| NS(=O)(=O)c1ccc(CNc2nc(Nc3cccc(NC(=O)N4CCCC4)c3)ncc2C2CC2)cc1 | enzyme activity | inhibitor | radiometric | 1 µM | remaining activity | 89% |
| N[C@@H]1CCN(c2nccc(-c3cnn4ncccc34)n2)C1 | binding | – | – | 1 µM | remaining binding | 100% |
| CCCS(=O)(=O)Nc1ccc(F)c(C(=O)c2c[nH]c3ncc(-c4ccc(Cl)cc4)cc23)c1F | enzyme activity | inhibitor | – | 1 µM | inhibition | < 20% |
| O=C(Nc1cccnn1)N1CCC(=Cc2cccc(Oc3ccc(C(F)(F)F)cn3)c2)CC1 | cell-free assay | – | competition with immobilised ligand | 1 µM | remaining binding | 76% |
| O=C(NCCCNc1nc(Nc2cccc(CN3CCOCC3)c2)ncc1C1CC1)C1CCC1 | enzyme activity | inhibitor | radiometric | 1 µM | remaining activity | 5% |
| COc1cc2ncnc(Nc3ccc(Oc4ccccc4)cc3C)c2cc1OC | enzyme activity | inhibitor | – | 1 µM | inhibition | 6% |
| c1cc(CN2CCOCC2)cc(Nc2ncc(C3CC3)c(NCCc3c[nH]cn3)n2)c1 | enzyme activity | inhibitor | radiometric | 1 µM | remaining activity | 4% |
| CCOc1cc(-c2nncn2C)ccc1Nc1ncc2cc(C)nc(NCC(C)(C)C)c2n1 | enzyme activity | inhibitor | FRET | 1 µM | inhibition | < 15% |
| N#CCCc1ccc2c(c1)-c1[nH]c3ccc([N+](=O)[O-])cc3c1CC(=O)N2 | cell-free assay | – | – | 0.5 µM | remaining signal | 62.5% |
